Assays:
Assay type in all cases: functional
MCF7 [1] = assay: Growth inhibition of human MCF7 cells at 10 uM after 48 hrs by SRB assay relative to control; settings: MCF7, 48 h, read-out: GI
Method in brief: (§1)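 NCI single-dose primary screen: compound added at 1 × 10⁻⁵ M, cultures incubated 48 h. Protein stained with sulforhodamine B. Result given as percent growth of treated cells relative to untreated controls, where negative values mean cell kill.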

MCF7 [2] = assay: Cytotoxicity against human MCF7 cells assessed as cell growth at 10 uM after 48 hrs by SRB assay relative to control; settings: MCF7, 48 h, read-out: Activity
Method in brief: (§2)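 Single-dose NCI screen. Compound was added at 1 × 10^-5 M and cultures were incubated 48 h. End point was sulforhodamine B protein staining, reported as percent growth of treated cells versus untreated control cells.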

HOP-62 [3] = assay: Growth inhibition of human HOP62 cells at 10 uM after 48 hrs by SRB assay relative to control; settings: HOP-62, 48 h, read-out: GI; method in brief: as §1
HOP-62 [4] = assay: Cytotoxicity against human HOP62 cells assessed as cell growth at 10 uM after 48 hrs by SRB assay relative to control; settings: HOP-62, 48 h, read-out: Activity; method in brief: as §2
T47D = assay: Cytotoxicity against human T47D cells assessed as cell growth at 10 uM after 48 hrs by SRB assay relative to control; settings: read-out: Activity; method in brief: as §1
UO-31 [5] = assay: Cytotoxicity against human UO31 cells assessed as cell growth at 10 uM after 48 hrs by SRB assay relative to control; settings: UO-31, 48 h, read-out: Activity; method in brief: as §1
IGROV-1 = assay: Growth inhibition of human IGROV1 cells at 10 uM after 48 hrs by SRB assay relative to control; settings: IGROV-1, 48 h, read-out: GI; method in brief: as §1
NCI-H522 [6] = assay: Growth inhibition of human NCI-H522 cells at 10 uM after 48 hrs by SRB assay relative to control; settings: NCI-H522, 48 h, read-out: GI; method in brief: as §1
NCI-H522 [7] = assay: Cytotoxicity against human NCI-H522 cells assessed as cell growth at 10 uM after 48 hrs by SRB assay relative to control; settings: NCI-H522, 48 h, read-out: Activity; method in brief: as §2
HOP-92 = assay: Cytotoxicity against human HOP92 cells assessed as cell growth at 10 uM after 48 hrs by SRB assay relative to control; settings: HOP-92, 48 h, read-out: Activity; method in brief: as §2
NCI-H322M = assay: Cytotoxicity against human NCI-H322M cells assessed as cell growth at 10 uM after 48 hrs by SRB assay relative to control; settings: read-out: Activity; method in brief: as §2
UO-31 [8] = assay: Growth inhibition of human UO31 cells at 10 uM after 48 hrs by SRB assay relative to control; settings: UO-31, 48 h, read-out: GI; method in brief: as §1

| Structure (SMILES) | growth at 10 µM (UO-31 [5]) | further results |
| --- | --- | --- |
| Nc1ccccc1-c1nn2c(CCC(=O)c3nc4ccccc4[nH]3)nnc2s1 |  | inhibition of growth at 10 µM (MCF7 [1]): ≤ 32%; growth at 10 µM (MCF7 [2]): 62% |
| CCOc1nn2c(CCC(=O)c3nc4ccccc4[nH]3)nnc2s1 |  | inhibition of growth at 10 µM (HOP-62 [3]): ≤ 32%; growth at 10 µM (HOP-62 [4]): 28.7% |
| Cc1nn2c(CCC(=O)c3nc4ccccc4[nH]3)nnc2s1 |  | growth at 10 µM (T47D): 84.2% |
| O=C(CCc1nnc2sc(CCCl)nn12)c1nc2ccccc2[nH]1 | 80.1% |  |
| NCCCc1nn2c(CCC(=O)c3nc4ccccc4[nH]3)nnc2s1 | 73.8% |  |
| O=C(CCc1nnc2sc(S)nn12)c1nc2ccccc2[nH]1 | 76.6% |  |
| CCOC1=Nn2c(CCC(=O)c3nc4ccccc4[nH]3)nnc2SC1 | 80.3% |  |
| N#CCc1nn2c(CCC(=O)c3nc4ccccc4[nH]3)nnc2s1 | 75.5% |  |
| C/C=C\c1nn2c(CCC(=O)c3nc4ccccc4[nH]3)nnc2s1 | 54.9% | inhibition of growth at 10 µM (IGROV-1): ≤ 32% |
| O=C(CCc1nnc2n1N=C(Cl)CS2)c1nc2ccccc2[nH]1 | 78.9% |  |
| O=C(CCc1nnc2sc(C(c3ccccc3)c3ccccc3)nn12)c1nc2ccccc2[nH]1 |  | inhibition of growth at 10 µM (NCI-H522 [6]): ≤ 32%; growth at 10 µM (NCI-H522 [7]): 30.2% |
| O=C(CCc1nnc2sc(CCl)nn12)c1nc2ccccc2[nH]1 | 83.9% |  |
| O=C(CCc1nnc2sc(-c3ccccc3O)nn12)c1nc2ccccc2[nH]1 | 51.3% | inhibition of growth at 10 µM (IGROV-1): ≤ 32% |
| O=C(CCc1nnc(S)o1)c1nc2ccccc2[nH]1 |  | growth at 10 µM (HOP-92): 69.4% |
| NC1=Nn2c(CCC(=O)c3nc4ccccc4[nH]3)nnc2SC1 | 80.4% |  |
| O=C(CCc1nnc2sc(-c3ccccc3S)nn12)c1nc2ccccc2[nH]1 |  | growth at 10 µM (NCI-H322M): 73.9% |
| O=C(CCc1nnc2sc(Cc3ccccc3Cl)nn12)c1nc2ccccc2[nH]1 | 63% | inhibition of growth at 10 µM (UO-31 [8]): ≤ 32% |
| O=C(CCc1nnc2sc(-c3ccc(O)cc3)nn12)c1nc2ccccc2[nH]1 | 67.7% | inhibition of growth at 10 µM (UO-31 [8]): ≤ 32% |
| O=C(CCc1nnc2sc(CS)nn12)c1nc2ccccc2[nH]1 | 79.4% |  |
| C=Cc1nn2c(CCC(=O)c3nc4ccccc4[nH]3)nnc2s1 | 76.2% |  |
| O=C(CCc1nnc2sc(Nc3ccc(Cl)cc3)nn12)c1nc2ccccc2[nH]1 | 64.2% | inhibition of growth at 10 µM (UO-31 [8]): ≤ 32% |
| COc1ccc(-c2nn3c(CCC(=O)c4nc5ccccc5[nH]4)nnc3s2)cc1 | 69.6% |  |
| O=C(CCc1nnc2n1N=C(O)CS2)c1nc2ccccc2[nH]1 | 79.8% |  |
| O=C(CCc1nnc2sc(COc3ccccc3)nn12)c1nc2ccccc2[nH]1 | 64.3% | inhibition of growth at 10 µM (UO-31 [8]): ≤ 32% |

Source: ChEMBL document CHEMBL2331220, “Benzimidazole clubbed with triazolo-thiadiazoles and triazolo-thiadiazines: new anticancer agents” (2013)
